Screening results as filed in PubChem BioAssay.
PLK1 inh = human PLK1 kinase inhibitors, primary screen, biochemical, TR-FRET. recombinant PLK1 kinase, TR-FRET peptide phosphorylation. Serine/threonine-protein kinase PLK1 (Homo sapiens), P53350. inhibition, % at 10 µM. actives 0.53% (n = 97,000);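 active = inhibition of 50% or more in the single-concentration screen; inactive = inhibition below 50%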;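 also: 0% = DMSO max control and 100% = H-89 dihydrochloride min control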
PostGolgi ctrl = growth inhibition of yeast control strain, primary screen, counter-screen for post-Golgi transport modulator project; actives 5% (n = 98,000); efflux-deficient yeast background strain, growth absorbance A615, 16 h; AID 738, 2007; inhibition, % at 10 µM
PostGolgi yeast = phenotypic screen on post-Golgi transport, primary screen | post-Golgi transport phenotypic cell assay | inhibition, % at 10 µM | actives 0.9% (n = 98,000) | AID 739, 2007;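 also: yeast cells grown in 1536-well plates; yeast grown about 18 h at 30C before absorbance read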
HIV Rev-RRE inh = HIV-1 Rev-RRE binding inhibitors, primary screen, biochemical, FRET, protein-RNA interaction; Rev peptide-RRE RNA binding; inhibition, % at 8 µM; actives 0.79% (n = 97,000); AID 704, 2007;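 active = inhibition above the screen-wide mean plus 3 SD, cut at about 35% in these data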;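 also: 0% = median DMSO wells and 100% = median Neomycin B control wells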
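Probe or stimulus: fluorescein-Rev peptide as binding partner; assay system: Cy5-tagged RRE RNA duplex with fluorescein-tagged Rev peptide; timing: 5 min compound–RNA preincubation, then 15 min with peptide, 25 °C; medium: HEPES pH 7.5 buffer with KCl, MgCl2, NaCl and EDTA; signal: fluorescein-to-Cy5 FRET, 480 nm excitation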
EphB4 ephrin blk = EphB4-ephrin-B2 interaction antagonists, primary screen, biochemical, TNYL-RAW peptide probe, fluorescence polarization. actives 0.15% (n = 97,000). EphB4 LBD / TNYL-RAW-Alexa532 peptide. inhibition, % at 7 µM. AID 720, 2007;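 active = inhibition above the screen-wide mean inhibition plus 3 SD, cut at about 15% in these data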;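 also: 0% = DMSO wells and 100% = excess unlabeled TNYL-RAW peptide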
PLK1 PBD inh = Plk1 polo box domain binding inhibitors, primary screen, biochemical, fluorescence polarization. Plk1 PBD phosphopeptide binding. actives 0.13% (n = 97,000). Serine/threonine-protein kinase PLK1 (Homo sapiens), P53350. inhibition, %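 (tested at about 20 µM)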; in the data active = inhibition above about 34%, passing the limit was not always enough
* hit, by the source's call; nt = not tested or not shown. Most compounds without a hit are left out; they make up all but 6.4% or so of the library. Rule as the data show it, unless noted: active = inhibition above about 30%; inactive = the rest.

SMILES | PLK1 inh | PostGolgi ctrl | PostGolgi yeast | HIV Rev-RRE inh | EphB4 ephrin blk | PLK1 PBD inh
CCCCCOc1ccc(C2C(C(C)=O)=C(C)Nc3ncnn32)cc1OC (centres undefined) | -10 | -7 | -2 | 12 | -1 | 2
COc1ccc(CCC(C)Nc2ccc(F)cc2)cc1 (centres undefined) | -10 | 4 | -8 | 6 | 3 | 12
Cc1cc(C(=O)Nc2c(C)nn(Cc3c(Cl)cccc3Cl)c2C)no1 | 0 | 33* | -8 | 6 | 1 | -16
CCOc1ccccc1-n1c(SCC(=O)N2CCOCC2)nnc1-c1ccccn1 | -3 | 0 | 7 | -2 | 1 | -15
COc1ccc(CNc2nc(-c3cccnc3)nn2C(=O)c2ccco2)cc1 | -3 | -3 | -12 | 9 | -6 | -9
CCOC(=O)CSc1nnc(CNc2ccccc2Cl)n1-c1ccccc1 | -12 | 11 | 6 | 3 | -9 | 12
CC(C)(C)c1cnnn1-c1ccc(NC(=O)c2ccc3c(c2)OCO3)cc1 | 3 | 27 | 0 | 9 | -1 | -3
O=C(OCCCN=C1NS(=O)(=O)c2ccccc21)c1ccccc1F | -12 | 3 | 3 | 6 | 7 | -13
Cc1c(Cl)cccc1NC(=O)c1ccc(-n2ccnc2)nc1 | -4 | 34* | 2 | 4 | 2 | -20
CCOC(=O)c1c(C=O)c(C)n(Cc2ccc(Cl)cc2)c1C | 7 | 42* | 3 | 20 | 4 | 1
CC(=O)Nc1ccc(S(=O)(=O)NCC(C)NS(=O)(=O)c2ccc(NC(C)=O)cc2)cc1 (centres undefined) | -8 | 37* | -10 | 11 | 6 | 0
COc1cc(C(=O)Nc2nc(-c3cccs3)cs2)cc(OC)c1OC | -19 | 48* | 25 | 8 | 4 | 2
CCC1Oc2ccc(C)cc2N(CC(=O)NCc2cccc(OC)c2)C1=O (centres undefined) | -4 | 33* | 15 | 9 | 0 | -12
O=C1CC(C(F)(F)C(F)(F)C(F)(F)C(F)F)=Nc2ccccc2N1 | 6 | 3 | -6 | 10 | -3 | -2
O=C(Nc1ccc(S(=O)(=O)N2CCCCC2)cc1)c1ccc(CN2CCc3ccccc3C2)cc1 | -8 | 54* | -2 | 3 | -3 | -15
Cc1sccc1C1C(C#N)=C(N)SC(N)=C1C#N | 4 | 6 | 2 | 75* | 5 | -24
Cc1sc2ncnc(SCC(=O)N3CCC(c4noc5ccc(F)cc45)CC3)c2c1C | -19 | 91* | 83* | 6 | 0 | -17
Cn1c(SCc2cc(=O)[nH]c3ccccc23)nnc1-c1ccc(Br)cc1 | -3 | 5 | 2 | 10 | -2 | 8
CC(C)N1C(=S)SC2CS(=O)(=O)C=C21 (centres undefined) | -7 | 7 | -9 | 5 | -10 | 7
CCCS(=O)(=O)N1CCN(S(=O)(=O)c2ccc(F)cc2)CC1 | -2 | 0 | 2 | 7 | 1 | -9
c1cncc(-c2nc(NCC3COc4ccccc4O3)c3ccccc3n2)c1 (centres undefined) | 0 | 47* | 1 | 16 | 0 | -2
C=CCn1c2ccccc2c2nnc(SCC(=O)OCN3C(=O)c4ccccc4C3=O)nc21 | -20 | nt | nt | 4 | -10 | 9
COc1ccc(N/C=C/C(=O)c2sc(-c3ccccc3)nc2C)cc1 | -14 | 7 | -9 | 25 | 6 | -44
Cc1ccc(C(=O)N2CCN(c3ncnc4c3cnn4-c3ccccc3)CC2)cc1 | -14 | nt | nt | 9 | 5 | 20
CCc1nnc(NC(=O)c2ccc(COc3ccccc3)o2)s1 | -3 | 53* | -8 | 5 | 2 | -12
Cc1ccc(C(=O)c2cn[nH]c2-c2cc(Cl)ccc2O)cc1 | 23 | 38* | 0 | 11 | 2 | -18
